Assay results as given in ChEMBL document CHEMBL5226362, “Screening for Cyclotides in Sri Lankan Medicinal Plants: Discovery, Characterization, and Bioactivity Screening of Cyclotides from Geophila repens” (J Nat Prod, 2023).
pEC50, pIC50: −log10 of the molar value. Values after ≈ are worked out from the molar mass of the structure shown. Active and inactive are the calls of the source. The rule behind the calls is not given here. Where a SMILES comes first, the peptide text is derived from it. Bridges are numbered along the chain shown (N, C = ends).

What was measured:
[1] = test system: Pseudomonas aeruginosa; assay: Antibacterial activity against Pseudomonas aeruginosa ATCC 27853 assessed as inhibition of bacterial growth at 6 to 12 hrs by dilution method; format: functional; settings: time 6-12 hrs
Outline: (§1)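 Broth-free microdilution MIC assay. Microbes were grown overnight in 3% TSB at 37 °C, washed twice and resuspended in Tris buffer, then adjusted by A600 to 1 × 10⁶ cells/mL (about 50 000 cells/well). Cells were mixed 1:1 with 2-fold serial dilutions of peptide in Tris buffer (highest tested 32.5 μM) and held 5 h. Then 20% TSB was added and plates incubated 6–12 h at 37 °C, depending on organism. MIC was read as the lowest concentration giving 100% growth inhibition. Run in triplicate.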

[2] = test system: Staphylococcus aureus; assay: Antibacterial activity against Staphylococcus aureus ATCC 29213 assessed as inhibition of bacterial growth at 6 to 12 hrs by dilution method; format: functional; settings: time 6-12 hrs; outline: as §1
[3] = test system: Candida albicans; assay: Antibacterial activity against Candida albicans ATCC 90028 assessed as inhibition of bacterial growth at 6 to 12 hrs by dilution method; format: functional; settings: time 6-12 hrs; outline: as §1
[4] = test system: Cell membrane; assay: Induction of bacterial inner membrane permeabilization in Escherichia coli assessed as carboxyfluorescein leakage measured for 45 mins by fluorescence based microplate reader assay; format: subcellular
Outline: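 Liposomes were made from E. coli polar lipid extract loaded with 100 mM carboxyfluorescein in 10 mM Tris, pH 7.4, extruded through 100 nm membranes and gel-filtered. They were added at 10 μM final lipid to 2-fold peptide dilutions in Tris at 37 °C, with no cumulative additions. Dequenching was monitored for 45 min and normalized to 0.16% Triton X-100 after baseline subtraction. Values are the mean ± SD of triplicates; EC50 came from a variable-slope sigmoidal fit against log concentration.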

[5] = test system: U-937; assay: Cytotoxicity against human U-937 cells assessed as cell survival at 20 uM incubated for 72 hrs by FMCA assay; format: functional, cell-based
Outline: (§2)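 FMCA with U937 human lymphoma cells, about 20 000 cells/well, exposed to 2-fold peptide dilutions for 72 h at 37 °C in 5% CO₂. Cells were washed with PBS and given FDA in Q2 buffer (NaCl/HEPES, pH 7.4) for 40 min at 37 °C. Fluorescence was read at ex 485/em 538 nm. Viability was expressed as % of control after blank subtraction; IC50 came from a variable-slope sigmoidal fit against log concentration.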

[6] = test system: U-937; assay: Cytotoxicity against human U-937 cells assessed as inhibition of cell growth incubated for 72 hrs by FMCA assay; format: functional, cell-based; settings: U-937, 72 h
Outline: as §2, with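 “°C.” for “°C. Fluorescence was read at ex 485/em 538 nm.”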

MIC [1] [µM] | MIC [2] [µM] | MIC [3] [µM] | pEC50 [4] | Structure (SMILES) | Activity [5] | pIC50 [6]
> 10 | > 10 | > 10 | 6.80 | CC[C@H](C)[C@@H]1NC(=O)[C@H](Cc2ccccc2)NC(=O)[C@H](C(C)C)NC(=O)[C@@H]2CSSC[C@@H]3NC(=O)[C@H](CO)NC(=O)[C@H]4CSSC[C@H](NC(=O)[C@@H]5CCCN5C(=O)[C@H](C(C)C)NC(=O)CNC(=O)[C@H](CC(N)=O)NC(=O)[C@H](CC(N)=O)NC(=O)[C@H](Cc5ccc(O)cc5)NC(=O)[C@H](CSSC[C@H](NC(=O)[C@@H]5CCCN5C1=O)C(=O)N[C@@H](Cc1ccccc1)C(=O)N[C@@H]([C@@H](C)O)C(=O)N[C@@H]([C@@H](C)O)C(=O)N[C@@H](C(C)C)C(=O)N[C@@H](C(C)C)C(=O)NCC(=O)N4)NC(=O)[C@H](C(C)C)NC(=O)[C@H](CCCCN)NC(=O)[C@H](CC(=O)O)NC(=O)[C@H](CCCCN)NC3=O)C(=O)NCC(=O)N[C@@H](CCC(=O)O)C(=O)N[C@@H](CO)C(=O)N2 | Active | 
> 10 | > 10 | > 10 | 6.80 | CC[C@H](C)[C@@H]1NC(=O)[C@H](C(C)C)NC(=O)[C@H]([C@@H](C)O)NC(=O)[C@H]([C@@H](C)O)NC(=O)[C@H]([C@@H](C)CC)NC(=O)[C@H]2CSSC[C@@H]3NC(=O)[C@H](C(C)C)NC(=O)[C@H](CCCCN)NC(=O)[C@H](CC(=O)O)NC(=O)[C@H](CCCCN)NC(=O)[C@@H]4CSSC[C@H](NC(=O)[C@H](CO)NC(=O)[C@H](CCC(=O)O)NC(=O)CNC(=O)[C@H](CSSC[C@@H](NC(=O)CNC1=O)C(=O)N[C@@H](CO)C(=O)N4)NC(=O)[C@@H]1CCCN1C(=O)[C@H](C(C)C)NC(=O)CNC(=O)[C@H](CC(N)=O)NC(=O)[C@H]([C@@H](C)O)NC(=O)[C@H](Cc1ccc(O)cc1)NC3=O)C(=O)N[C@@H](C(C)C)C(=O)N[C@@H](Cc1ccccc1)C(=O)N[C@@H]([C@@H](C)CC)C(=O)N1CCC[C@H]1C(=O)N2 | Active | 
10 (≈ 31.4 µg/mL) | > 10 | > 10 |  | CC[C@H](C)[C@@H]1NC(=O)[C@H](C)NC(=O)[C@H](CO)NC(=O)[C@H](CO)NC(=O)[C@H]([C@@H](C)CC)NC(=O)[C@@H]2CSSC[C@@H]3NC(=O)[C@H](C(C)C)NC(=O)[C@H](CCCCN)NC(=O)[C@H](CO)NC(=O)[C@H](CCCCN)NC(=O)[C@@H]4CSSC[C@H](NC(=O)[C@H](CO)NC(=O)[C@H](CCC(=O)O)NC(=O)CNC(=O)[C@H](CSSC[C@H](NC(=O)CNC1=O)C(=O)N[C@@H](CO)C(=O)N4)NC(=O)[C@@H]1CCCN1C(=O)[C@H]([C@@H](C)CC)NC(=O)CNC(=O)[C@H](CC(N)=O)NC(=O)[C@H](CCCNC(=N)N)NC(=O)[C@H](Cc1ccc(O)cc1)NC3=O)C(=O)N[C@@H](C(C)C)C(=O)N[C@@H](Cc1c[nH]c3ccccc13)C(=O)N[C@@H]([C@@H](C)CC)C(=O)N1CCC[C@H]1C(=O)N2 (cyclo(AIGCSCKSKVCYRNGIPCGESCVWIPCISS); disulfide 4-18, 6-22, 11-27) |  | 6.59
> 10 | > 10 | > 10 | 6.85 | CC[C@H](C)[C@@H]1NC(=O)CNC(=O)[C@H](CC(N)=O)NC(=O)[C@H]([C@@H](C)CC)NC(=O)[C@H](Cc2ccc(O)cc2)NC(=O)[C@@H]2CSSC[C@H]3NC(=O)CNC(=O)[C@H](Cc4ccccc4)NC(=O)[C@H](Cc4ccc(O)cc4)NC(=O)[C@H](C)NC(=O)[C@@H]4CSSC[C@H](NC(=O)[C@H](CO)NC(=O)[C@H](CSSC[C@H](NC(=O)[C@H](C)NC1=O)C(=O)NCC(=O)N[C@@H](CCC(=O)O)C(=O)N[C@@H](CO)C(=O)N4)NC(=O)CNC(=O)[C@@H]1CCCN1C(=O)[C@H]([C@@H](C)CC)NC(=O)[C@H](Cc1c[nH]c4ccccc14)NC3=O)C(=O)N[C@@H](CCCCN)C(=O)N[C@@H](CC(=O)O)C(=O)N[C@@H](CCCCN)C(=O)N[C@@H](C(C)C)C(=O)N2 | Active | 
